This note sets out measurements from ChEMBL document CHEMBL1146002, “Substituted N-(2-aminophenyl)-benzamides, (E)-N-(2-aminophenyl)-acrylamides and their analogues: novel classes of histone deacetylase inhibitors” (Bioorg Med Chem Lett, 2006).

Calls of active or inactive are those of the source. The calls are words filed in the database; no cut-off is given here.

The test system of data set [1] is HCT-116. Kind of data set: Antiproliferative activity against human HCT116 cells by MTT assay. The class given is functional, cell-based. On the technique in general: Tetrazolium assays rely on reduction of a dye to a coloured formazan, in cell work by metabolically active cells.
For data set [2], the target named is Histone deacetylase 1 (Homo sapiens, UniProt Q13547). Kind of data set: Inhibition of human recombinant HDAC1.
The nature of data set [3]: Bioavailability in rat. Type of data set: ADME, organism-based. Particulars: in vivo.
The target in data set [4] is Histone deacetylase (Homo sapiens) (UniProt Q13547+O15379+Q9UBN7+Q92769+Q9UQL6+Q8WUI4+Q9BY41+Q96DB2+P56524+Q9UKV0+Q969S8). Kind of data set: Inhibition of HDAC assessed as ability to induce histone acetylation in human T24 cells. The class given is functional, cell-based. Particulars: T-24. An outline of the steps:
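T24 human bladder carcinoma cells treated at […] for 16 h. Histones acid-extracted, separated by SDS–PAGE and immunoblotted with antibodies specific for acetylated histone H4; total H4 also probed. Dose-dependence judged from blot.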

Data set [5] has as its system HCT-116. Kind of data set: Cell cycle arrest in human HCT116 cells at G2/M phase. The class given is functional, cell-based. Summed up: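 HCT116 cells treated with compounds in 1% DMSO for 16 h, then harvested by trypsinization and fixed. DNA was stained with propidium iodide and analysed by flow cytometry. The (G2+M)/S ratio is the percentage of gated cells in G2/M divided by the percentage in S phase.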

Data set [6] has as its system T-24. Kind of data set: Induction of p21 WAF1/Cip1 transcription in human T24 cells assessed by luciferase reporter gene activity. The class given is functional, cell-based. In general terms: A reporter such as luciferase makes a cellular process visible.
For data set [7], the system named is HMEC. Kind of data set: Cytotoxicity against human HMEC cells. Type of data set: functional, cell-based. Summed up: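 Cytotoxicity toward normal cells was measured as inhibition of proliferation of human normal mammary epithelial cells (HMEC), reported as IC50.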
Data set [8] is described as follows: Half life in iv dosed rat. The class given is ADME, organism-based. Particulars: in vivo.
In data set [9] the test system is HCT-116. Kind of data set: Antitumor activity against human HCT116 cells xenografted in mouse at 50 mg/kg, ip. Type of data set: functional. Particulars: HCT-116, ip, route intraperitoneal, read-out: TGI. Summed up:
(§1)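 Human tumour cells grown as xenografts in mice; compounds given daily by intraperitoneal injection. Antitumour activity is expressed as % tumour growth inhibition relative to vehicle-treated controls. Body weight was followed as the measure of gross toxicity.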
A general note: Xenograft models place foreign cells or tissue in a host animal.

Data set [10] has as its system SW48. Kind of data set: Antitumor activity against human SW48 cells xenografted in mouse at 50 mg/kg, ip. The class given is functional. Particulars: route intraperitoneal, read-out: TGI. An outline of the steps:
as §1

Sequence of Histone deacetylase 1 (Q13547 whole entry): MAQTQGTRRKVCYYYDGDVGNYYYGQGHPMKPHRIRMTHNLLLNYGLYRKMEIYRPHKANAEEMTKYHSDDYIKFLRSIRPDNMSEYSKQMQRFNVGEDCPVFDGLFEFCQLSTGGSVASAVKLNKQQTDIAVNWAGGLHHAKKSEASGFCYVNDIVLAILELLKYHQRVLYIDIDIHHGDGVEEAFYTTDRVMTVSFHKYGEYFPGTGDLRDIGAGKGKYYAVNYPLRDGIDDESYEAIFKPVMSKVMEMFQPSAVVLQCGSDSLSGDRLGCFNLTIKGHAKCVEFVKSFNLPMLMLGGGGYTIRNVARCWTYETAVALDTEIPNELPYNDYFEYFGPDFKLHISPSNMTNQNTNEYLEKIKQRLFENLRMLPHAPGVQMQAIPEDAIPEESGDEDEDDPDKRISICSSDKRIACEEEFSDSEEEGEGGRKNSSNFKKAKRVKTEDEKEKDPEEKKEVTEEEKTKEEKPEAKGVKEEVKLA

In general, IC50 refers to the concentration that gives 50% inhibition. On to `Nc1ccccc1NC(=O)/C=C/c1ccc(NCc2ccncc2)cc1`, for which the IC50 came to 2 µM in [1] and 10 µM in data set [2].

Regarding `COc1ccc(NCc2ccc(/C=C/C(=O)Nc3ccccc3N)cc2)cc1OC`, the IC50 in data set [1] worked out at 5 µM; in data set [2] it was 2 µM.

As to `Nc1ccccc1NC(=O)/C=C/c1ccc(CNc2ccccc2)cc1`, the results for the IC50 in data set [1] and in [2] were 11 µM and 17 µM, respectively.

`Nc1ccccc1NC(=O)/C=C/c1ccc(NCCCc2ccccc2)nc1`: the values for the IC50 in data set [1] and in [2] were 2 µM and 3 µM, respectively.

On to `Nc1ccccc1NC(=O)/C=C/c1ccc(NCc2ccc(F)cc2)nc1`, for which the figures for the IC50 in data set [1] and in [2] were 2 µM and 5 µM, respectively.

Consider `COc1ccc(NCc2ccc(/C=C/C(=O)Nc3ccccc3N)cc2)cc1`, for which, in data set [2], the IC50 was found to be 4 µM.

On to `COc1cc(N(C)Cc2ccc(/C=C/C(=O)Nc3ccccc3N)cc2)cc(OC)c1OC`, for which the figures for the IC50 in data set [1] and in data set [2] were 5 µM and 3 µM, respectively.

In the case of `Nc1ccccc1NC(=O)/C=C/c1ccc(NCc2ccncc2)nc1`, the figures for the IC50 in data set [1] and in data set [2] were 7 µM and 4 µM, respectively.

For the molecule `COc1ccc(NCc2ccc(C(=O)Nc3ccccc3N)cc2)cc1`, the IC50 in data set [1] turned out to be 2 µM; in data set [2] it was 0.6 µM.

With `COc1ccc(CCNc2ccc(C(=O)Nc3ccccc3N)cn2)cc1`, in [2], the IC50 came to 3 µM.

In the case of `COc1ccc(CNc2ccc(C(=O)Nc3ccccc3N)cc2)cc1`, the IC50 in [1] came out at 1 µM; in data set [2], 2 µM.

In the case of `COc1cc(NCc2ccc(/C=C/C(=O)Nc3ccccc3N)cn2)cc(OC)c1OC`, the IC50 in data set [2] was determined as 3 µM.

Turning to `Nc1ccccc1NC(=O)/C=C/c1ccc(NCc2ccc(OC(F)(F)F)cc2)nc1`, the IC50 in data set [1] was 4 µM; in data set [2], 2 µM.

`COc1ccc(CNc2ccc(/C=C/C(=O)Nc3ccccc3N)cn2)cc1`: the IC50 in [2] came to 2 µM.

Regarding `COc1ccc(CNc2ccc(C(=O)Nc3ccccc3N)cc2)cc1OC`, the IC50 in data set [2] came to 4 µM.

What is called bioavailability is dose-corrected exposure relative to a reference, in per cent. A low value points to little systemic uptake. By half-life is commonly meant how long it takes for the measured level to halve. A low value points to rapid decline. In turn, `COc1cc(NCc2ccc(/C=C/C(=O)Nc3ccccc3N)cc2)cc(OC)c1OC` displayed a bioavailability in data set [3] of 65%. Moreover, in data set [4], the Activity entry is “Dose-dependent effect”. Besides, the outcome in data set [5] and in data set [6] was Active. The values for the IC50 in data set [7] and in [2] were 39 µM and 2 µM, respectively. In data set [8], this molecule gave a half-life of 108 min.

In the case of `COc1ccccc1NCc1ccc(/C=C/C(=O)Nc2ccccc2N)cc1`, in data set [2], the IC50 is 22 µM.

For `COc1ccc(CNc2ccc(C(=O)Nc3ccccc3N)cn2)cc1`, the IC50 in data set [2] turned out to be 4 µM.

In the case of `Nc1ccccc1NC(=O)/C=C/c1ccc(NCCNc2ccccc2)nc1`, the IC50 in [1] was 5 µM; in [2] it was 2 µM.

On to `COc1ccc(NCc2ccc(C(=O)Nc3ccccc3N)cc2)cc1OC`, for which the Activity entry in data set [4] is “Dose-dependent effect”. Also, the outcome in data set [5] and in data set [6] was Active. For the same molecule, the inhibition in vivo at 50 mg/kg in data set [9] and in data set [10] was 66% throughout. In [7], it took 15 µM to reach half-maximal inhibition (IC50). Besides, the half-life in data set [8] was 42 min.

With `COc1cc(CNc2ccc(C(=O)Nc3ccccc3N)cc2)cc(OC)c1OC`, the IC50 in data set [1] is 2 µM; in data set [2] it was 3 µM.

With `COc1cc(CNc2ccc(C(=O)Nc3ccccc3N)cn2)cc(OC)c1OC`, the figures for the IC50 in data set [1] and in [2] were 3 µM and 5 µM, respectively.

Take `CN(C)c1ccc(CNc2ccc(/C=C/C(=O)Nc3ccccc3N)cn2)cc1`: the IC50 in data set [1] stood at 3 µM; in data set [2] it was 4 µM.

As for `COc1ccc(CNc2ccc(/C=C/C(=O)Nc3ccccc3N)cc2)cc1`, in data set [2], the IC50 was found to be 4 µM.

With `COc1cccc(NCc2ccc(/C=C/C(=O)Nc3ccccc3N)cc2)c1`, the figures for the IC50 in [1] and in [2] were 10 µM and 17 µM, respectively.

For the molecule `COc1cc(NCc2ccc(C(=O)Nc3ccccc3N)cc2)cc(OC)c1OC`, the figures for the IC50 in [1] and in data set [2] were 2 µM and 3 µM, respectively.

`Nc1ccccc1NC(=O)/C=C/c1ccc(NCc2ccc([N+](=O)[O-])cc2)cc1`: the values for the concentration for half-maximal inhibition (IC50) in data set [1] and in data set [2] were 15 µM and 4 µM, respectively.

Regarding `COc1cc(CNc2ccc(/C=C/C(=O)Nc3ccccc3N)cn2)cc(OC)c1OC`, the IC50 in [2] is 4 µM.

Consider `Nc1ccccc1NC(=O)/C=C/c1ccc(NCc2ccccc2)nc1`, for which, in data set [2], the IC50 is 3 µM.

`Nc1ccccc1NC(=O)/C=C/c1ccc(NCc2ccc(OC(F)(F)F)cc2)cc1`: the IC50 in data set [1] worked out at 50 µM; in data set [2] it was 5 µM.
